From ChEMBL document CHEMBL1152203, “New jasmonate analogues as potential anti-inflammatory agents” (Bioorg Med Chem, 2008) come the findings set out here.

The source made the active and inactive calls. The calls are words filed in the database; no cut-off is given here.

The first series relates to RAW264.7. Nature of the series: Antiinflammatory activity in LPS-stimulated mouse RAW264.7 cells assessed as inhibition of NO production after 24 hrs by Griess reagent method. Type of series: functional, cell-based.
Details: not given
In outline: (§1)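 RAW264.7 cells at 1.5 × 10^5 cells/mL, pre-incubated 18 h in 24-well plates, then stimulated with LPS (1 µg/mL) alone or with test samples for 24 h. Samples dissolved in EtOH diluted with DMEM, solvent ≤0.1% final. NO in supernatant by Griess reagent (10 min, room temperature, light protected, absorbance 540 nm); IL-6 and TNF-α by ELISA. Mean ± SD.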
Take `CCCCCC1C(=O)C=CC1CC(=O)O` (stereo not drawn): the Activity entry was “Dose-dependent effect”.

For the compound `CC/C=C\CC1C(=O)C=CC1CC(=O)NCCO` (stereo not drawn), the Activity result was “Dose-dependent effect”.

As to `CCCCCC1C(=O)C=CC1CC(=O)NC(C)C` (stereo not drawn), the Activity entry is “Dose-dependent effect”.

On to `CC/C=C\CC1C(=O)C=CC1CC(=O)NC(C)C` (stereo not drawn), for which the Activity result was “Dose-dependent effect”.

Take `CCCCCC1C(=O)C(Cl)=CC1CC(=O)O` (stereo not drawn): the Activity result is “Dose-dependent effect”.

`CC/C=C\CC1C(=O)C(I)=CC1CC(=O)OC` (stereo not drawn): the Activity result is “Dose-dependent effect”.

In the case of `CC/C=C\CC1C(=O)C(Cl)=CC1CC(=O)O` (stereo not drawn), the Activity entry is “Dose-dependent effect”.

On to `CC/C=C\CC1C(=O)C=CC1CC(=O)OC` (stereo not drawn), for which the Activity entry was “Dose-dependent effect”.

The next series concerns RAW264.7. As to the kind of experiment: Antiinflammatory activity in LPS-stimulated mouse RAW264.7 cells assessed as inhibition of IL6 production at after 24 hrs by ELISA. Type of series: functional, cell-based.
Details: not given
Put shortly: as §1
A general note: An ELISA detects its analyte on a solid surface through an enzyme-linked reagent.
Regarding `CCCCCC1C(=O)C=CC1CC(=O)O` (stereo not drawn), the Activity result is “Dose-dependent effect”.

`CC/C=C\CC1C(=O)C=CC1CC(=O)NCCO` (stereo not drawn): the Activity result is “Dose-dependent effect”.

In the case of `CCCCCC1C(=O)C=CC1CC(=O)NC(C)C` (stereo not drawn), the Activity result is “Dose-dependent effect”.

For the compound `CC/C=C\CC1C(=O)C=CC1CC(=O)NC(C)C` (stereo not drawn), the Activity entry is “Dose-dependent effect”.

Regarding `CCCCCC1C(=O)C(Cl)=CC1CC(=O)O` (stereo not drawn), the Activity result was “Dose-dependent effect”.

Consider `CC/C=C\CC1C(=O)C(I)=CC1CC(=O)OC` (stereo not drawn), for which the Activity entry was “Dose-dependent effect”.

Take `CC/C=C\CC1C(=O)C(Cl)=CC1CC(=O)O` (stereo not drawn): the Activity result is “Dose-dependent effect”.

On to `CC/C=C\CC1C(=O)C=CC1CC(=O)OC` (stereo not drawn), for which the Activity result is “Dose-dependent effect”.

The next series has as its system RAW264.7. As to the kind of experiment: Antiinflammatory activity in LPS-stimulated mouse RAW264.7 cells assessed as inhibition of TNFalpha production after 24 hrs by ELISA. Type of series: functional, cell-based.
Details: not given
In outline: as §1
On to `CCCCCC1C(=O)C=CC1CC(=O)O` (stereo not drawn), for which the Activity entry is “Dose-dependent effect”.

For the compound `CC/C=C\CC1C(=O)C=CC1CC(=O)NCCO` (stereo not drawn), the Activity entry was “Dose-dependent effect”.

With `CCCCCC1C(=O)C=CC1CC(=O)NC(C)C` (stereo not drawn), the Activity result is “Dose-dependent effect”.

As for `CC/C=C\CC1C(=O)C=CC1CC(=O)NC(C)C` (stereo not drawn), the Activity result is “Dose-dependent effect”.

`CCCCCC1C(=O)C(Cl)=CC1CC(=O)O` (stereo not drawn): the Activity entry was “Dose-dependent effect”.

For `CC/C=C\CC1C(=O)C(I)=CC1CC(=O)OC` (stereo not drawn), the Activity result is “Dose-dependent effect”.

On to `CC/C=C\CC1C(=O)C(Cl)=CC1CC(=O)O` (stereo not drawn), for which the Activity entry is “Dose-dependent effect”.

With `CC/C=C\CC1C(=O)C=CC1CC(=O)OC` (stereo not drawn), the Activity result was “Dose-dependent effect”.

A further series relates to RAW264.7. As to the kind of experiment: Antiinflammatory activity in LPS-stimulated mouse RAW264.7 cells assessed as inhibition of NO production at 25 uM after 24 hrs by Griess reagent method. Type of series: functional, cell-based.
Details: not given
In outline:
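Test samples at 12.5 and 25.0 µM with LPS (1 µg/mL) on RAW264.7 cells (1.5 × 10^5 cells/mL) for 24 h. NO read by Griess method, IL-6 and TNF-α by ELISA. Means ± SD of triplicate experiments.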
In general terms: Griess reagent forms a coloured azo dye with nitrite.
Take `CCCCCC1C(=O)C=CC1CC(=O)O` (stereo not drawn): the result was Active.

Regarding `CC/C=C\CC1C(=O)C=CC1CC(=O)NCCO` (stereo not drawn), the outcome was Active.

On to `CCCCCC1C(=O)C=CC1CC(=O)NC(C)C` (stereo not drawn), for which the outcome was Active.

Turning to `CC/C=C\CC1C(=O)C=CC1CC(=O)NC(C)C` (stereo not drawn), the outcome was Active.

As to `CCCCCC1C(=O)C(Cl)=CC1CC(=O)O` (stereo not drawn), the outcome was Active.

`CC/C=C\CC1C(=O)C(Cl)=CC1CC(=O)O` (stereo not drawn): the result was Active.

For the compound `CC/C=C\CC1C(=O)C=CC1CC(=O)OC` (stereo not drawn), the outcome was Active.

Another series concerns RAW264.7. Nature of the series: Antiinflammatory activity in LPS-stimulated mouse RAW264.7 cells assessed as inhibition of NO production at 12.5 uM after 24 hrs by Griess reagent method. Type of series: functional, cell-based.
Details: not given
Put shortly:
as §1
Consider `CCCCCC1C(=O)C=CC1CC(=O)O` (stereo not drawn), for which the outcome was Active.

For `CC/C=C\CC1C(=O)C=CC1CC(=O)NCCO` (stereo not drawn), the outcome was Active.

In the case of `CCCCCC1C(=O)C=CC1CC(=O)NC(C)C` (stereo not drawn), the outcome was Active.

For `CC/C=C\CC1C(=O)C=CC1CC(=O)NC(C)C` (stereo not drawn), the result was Active.

As for `CCCCCC1C(=O)C(Cl)=CC1CC(=O)O` (stereo not drawn), the outcome was Active.

Turning to `CC/C=C\CC1C(=O)C(Cl)=CC1CC(=O)O` (stereo not drawn), the result was Active.

For the compound `CC/C=C\CC1C(=O)C=CC1CC(=O)OC` (stereo not drawn), the result was Active.

The test system of a further series is RAW264.7. As to the kind of experiment: Antiinflammatory activity in LPS-stimulated mouse RAW264.7 cells assessed as inhibition of IL6 production at 12.5 uM after 24 hrs by ELISA. It is filed as functional, cell-based.
Details: not given
Put shortly:
as §1
Regarding `CCCCCC1C(=O)C=CC1CC(=O)O` (stereo not drawn), the outcome was Active.

In the case of `CC/C=C\CC1C(=O)C=CC1CC(=O)NCCO` (stereo not drawn), the result was Active.

Consider `CCCCCC1C(=O)C=CC1CC(=O)NC(C)C` (stereo not drawn), for which the outcome was Active.

For the compound `CC/C=C\CC1C(=O)C=CC1CC(=O)NC(C)C` (stereo not drawn), the outcome was Active.

In the case of `CCCCCC1C(=O)C(Cl)=CC1CC(=O)O` (stereo not drawn), the outcome was Active.

In the case of `CC/C=C\CC1C(=O)C(Cl)=CC1CC(=O)O` (stereo not drawn), the outcome was Active.

For `CC/C=C\CC1C(=O)C=CC1CC(=O)OC` (stereo not drawn), the result was Active.

For another series, the system named is RAW264.7. As to the kind of experiment: Antiinflammatory activity in LPS-stimulated mouse RAW264.7 cells assessed as inhibition of TNFalpha production at 12.5 uM after 24 hrs by ELISA. It is filed as functional, cell-based.
Details: not given
In outline: as §1
Turning to `CCCCCC1C(=O)C=CC1CC(=O)O` (stereo not drawn), the result was Active.

Turning to `CC/C=C\CC1C(=O)C=CC1CC(=O)NCCO` (stereo not drawn), the result was Active.

For the compound `CCCCCC1C(=O)C=CC1CC(=O)NC(C)C` (stereo not drawn), the outcome was Active.

For the compound `CC/C=C\CC1C(=O)C=CC1CC(=O)NC(C)C` (stereo not drawn), the result was Active.

With `CCCCCC1C(=O)C(Cl)=CC1CC(=O)O` (stereo not drawn), the outcome was Active.

Take `CC/C=C\CC1C(=O)C(Cl)=CC1CC(=O)O` (stereo not drawn): the result was Active.

For `CC/C=C\CC1C(=O)C=CC1CC(=O)OC` (stereo not drawn), the outcome was Active.

In the next series the test system is RAW264.7. As to the kind of experiment: Antiinflammatory activity in LPS-stimulated mouse RAW264.7 cells assessed as inhibition of NO production at 100 uM after 24 hrs by Griess reagent method. It is filed as functional, cell-based.
Details: not given
In outline:
(§2)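 Conditions used at 50 and 100 µM: RAW264.7 cells (1.5 × 10^5 cells/mL) stimulated with LPS (1 µg/mL) alone or with samples for 24 h. Supernatant NO measured by Griess reagent, absorbance 540 nm; IL-6 and TNF-α by ELISA. Means ± SD of duplicate experiments; blank and LPS-only controls.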
As for `CC/C=C\CC1C(=O)C=CC1CC(=O)OC` (stereo not drawn), the outcome was Active.

The subject of a further series is RAW264.7. Nature of the series: Antiinflammatory activity in LPS-stimulated mouse RAW264.7 cells assessed as inhibition of NO production at 50 uM after 24 hrs by Griess reagent method.
Details: not given
Type of series: functional, cell-based. In outline:
as §2
Take `CC/C=C\CC1C(=O)C=CC1CC(=O)OC` (stereo not drawn): the outcome was Active.

The next series has as its system RAW264.7. As to the kind of experiment: Antiinflammatory activity in LPS-stimulated mouse RAW264.7 cells assessed as inhibition of IL6 production at 50 uM after 24 hrs by ELISA. It is filed as functional, cell-based.
Details: not given
Put shortly:
as §1
For `CC/C=C\CC1C(=O)C=CC1CC(=O)OC` (stereo not drawn), the outcome was Active.

For a further series, the system named is RAW264.7. As to the kind of experiment: Antiinflammatory activity in LPS-stimulated mouse RAW264.7 cells assessed as inhibition of TNFalpha production at 50 uM after 24 hrs by ELISA. It is filed as functional, cell-based.
Details: not given
Put shortly:
as §2
On to `CC/C=C\CC1C(=O)C=CC1CC(=O)OC` (stereo not drawn), for which the result was Active.

The test system of the next series is RAW264.7. As to the kind of experiment: Cytotoxicity against LPS-stimulated mouse RAW264.7 cells at 100 uM after 24 hrs by MTT assay. Conditions: raw264.7, 24 h. It is filed as cell-based. Put shortly:
(§3)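 Viability of RAW264.7 cells (1.5 × 10^5 cells/mL) after 24 h exposure to LPS (1 µg/mL) plus test sample, by MTT. MTT added for 4 h, formazan dissolved in DMSO, absorbance 540 nm. Means ± SD of duplicate (50, 100 µM) or triplicate (other concentrations) experiments.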
For orientation: Tetrazolium assays rely on reduction of a dye to a coloured formazan, in cell work by metabolically active cells.
Take `CC/C=C\CC1C(=O)C=CC1CC(=O)OC` (stereo not drawn): the Activity entry is “Toxic”.

For another series, the system named is RAW264.7. Nature of the series: Cytotoxicity against LPS-stimulated mouse RAW264.7 cells at 50 uM after 24 hrs by MTT assay. Type of series: cell-based. The settings on record: raw264.7, 24 h. In outline: as §3
Regarding `CC/C=C\CC1C(=O)C=CC1CC(=O)OC` (stereo not drawn), the Activity result is recorded as “Toxic”.
